How the values were obtained:
Liver [1] = assay: Drug uptake in mouse liver at 50 mg/kg, po in 20% Kolliphor measured at 8 hrs post dose; format: ADME, organism-based; design: dose 50 mg/kg, route oral; details: in vivo
Procedure, shortened: (§1)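 Female Swiss Webster mice, 8 weeks old, given a single 50 mg/kg oral gavage dose in 20% HPβCD or 20% Kolliphor. Tissues taken from three mice at 2 and 8 h post dose. Homogenized by probe sonication in PBS (1:4 w/v), protein precipitated with acetonitrile, and compound measured by LC-MS/MS in μM.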

Liver [2] = assay: Drug uptake in mouse liver at 50 mg/kg, po in 20% HP-beta-CD measured at 8 hrs post dose; format: ADME, organism-based; design: dose 50 mg/kg, route oral; details: in vivo; procedure, shortened: as §1
[3] = Half life in mouse at 50 mg/kg, po in 20% Kolliphor; format: ADME, organism-based; design: dose 50 mg/kg, route oral; details: in vivo
Procedure, shortened: (§2)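 Female Swiss Webster mice, 8 weeks old, given one oral gavage dose of 50 mg/kg as a 10 mg/mL preparation in the named vehicle (20% HPβCD suspension or 20% Kolliphor). Plasma sampled at about 0.25, 0.5, 1, 2, 4, 6, 8, 12 and 24 h, n = 3 per time point. Protein precipitated with 5 volumes acetonitrile, filtered, then LC-MS/MS. Values are averages of three mice.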

[4] = biological target: Sterol 14-alpha demethylase (Trypanosoma cruzi (strain CL Brener), UniProt Q7Z1V1); assay: Binding affinity to Trypanosoma cruzi CYP51 by UV-vis titration method; details: read-out: Kd(app)
Sequence of Sterol 14-alpha demethylase (Q7Z1V1 whole entry): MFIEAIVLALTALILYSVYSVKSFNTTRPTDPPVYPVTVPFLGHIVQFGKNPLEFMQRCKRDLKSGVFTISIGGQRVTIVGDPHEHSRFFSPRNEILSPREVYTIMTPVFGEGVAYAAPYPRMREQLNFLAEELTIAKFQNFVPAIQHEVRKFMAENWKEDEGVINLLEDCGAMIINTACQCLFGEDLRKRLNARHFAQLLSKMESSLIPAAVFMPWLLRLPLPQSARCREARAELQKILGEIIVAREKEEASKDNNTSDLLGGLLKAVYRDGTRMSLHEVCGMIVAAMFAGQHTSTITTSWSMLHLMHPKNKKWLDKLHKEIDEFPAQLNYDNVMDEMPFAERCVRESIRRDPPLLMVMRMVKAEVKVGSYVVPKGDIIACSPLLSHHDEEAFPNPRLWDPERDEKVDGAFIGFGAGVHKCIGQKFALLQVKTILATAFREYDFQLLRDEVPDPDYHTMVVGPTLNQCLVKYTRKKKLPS

Heart [5] = assay: Drug uptake in mouse heart at 50 mg/kg, po in 20% HP-beta-CD measured at 8 hrs post dose; format: ADME, organism-based; design: dose 50 mg/kg, route oral; details: in vivo; procedure, shortened: as §1
Lung [6] = assay: Drug uptake in mouse lung at 50 mg/kg, po in 20% Kolliphor measured at 8 hrs post dose; format: ADME, organism-based; design: dose 50 mg/kg, route oral; details: in vivo; procedure, shortened: as §1
Liver [7] = assay: Half life in mouse liver microsomes; format: ADME
[8] = AUClast in mouse at 50 mg/kg, po in 20% HP-beta-CD; format: ADME, organism-based, Plasma; design: time 0 - last, dose 50 mg/kg, route oral; details: plasma; procedure, shortened: as §2
Liver microsome [9] = assay: Half life in human liver microsomes; format: ADME
[10] = Drug uptake in mouse skeletal muscle at 50 mg/kg, po in 20% HP-beta-CD measured at 8 hrs post dose; format: ADME, organism-based, Muscle tissue; design: dose 50 mg/kg, route oral; details: in vivo; procedure, shortened: as §1
[11] = AUClast in mouse at 50 mg/kg, po in 20% Kolliphor; format: ADME, organism-based; design: time 0 - last, dose 50 mg/kg, route oral; details: plasma; procedure, shortened: as §2
Cytochrome P450 2D6 = Cytochrome P450 2D6 (Homo sapiens, UniProt P10635); assay: Inhibition of CYP2D6 in human liver microsomes at 1 uM; format: ADME
Sequence of Cytochrome P450 2D6 (P10635 whole entry): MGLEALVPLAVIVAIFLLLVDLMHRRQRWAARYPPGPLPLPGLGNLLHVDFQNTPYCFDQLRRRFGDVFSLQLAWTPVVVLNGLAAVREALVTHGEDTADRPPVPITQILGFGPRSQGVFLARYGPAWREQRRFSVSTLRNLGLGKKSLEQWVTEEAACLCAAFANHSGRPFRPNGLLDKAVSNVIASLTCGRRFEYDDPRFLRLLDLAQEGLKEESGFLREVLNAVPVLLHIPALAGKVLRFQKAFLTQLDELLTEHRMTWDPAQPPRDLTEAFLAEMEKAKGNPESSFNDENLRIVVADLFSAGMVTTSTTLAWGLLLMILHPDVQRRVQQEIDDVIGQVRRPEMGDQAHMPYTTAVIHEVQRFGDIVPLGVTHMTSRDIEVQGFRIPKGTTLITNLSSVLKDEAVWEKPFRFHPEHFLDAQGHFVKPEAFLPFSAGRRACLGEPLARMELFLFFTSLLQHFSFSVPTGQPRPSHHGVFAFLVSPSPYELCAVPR

Trypanosoma cruzi [12] = assay: Antitrypanosomal activity against Trypanosoma cruzi Y luc infected in mouse assessed as inhibition of parasitemia at 50 mg/kg, po bid in 20% Kolliphor administered for 4 consecutive days starting on day 3 of infection measured on day 7 post infection relative to vehicle-treated control; format: functional
Procedure, shortened: (§3)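 Female Swiss Webster mice, 8 weeks old, infected ip with 10^5 T. cruzi Y luc trypomastigotes. Only mice with detectable luminescence on day 3 were treated. Compound given by oral gavage bid for four days, as a suspension in 20% HPβCD or a solution in 20% Kolliphor, five mice per group. Vehicle group and benznidazole 50 mg/kg served as controls. On day 7, mice were injected ip with 150 mg/kg d-luciferin and imaged after 5 min under isoflurane. Percent inhibition calculated against untreated mice; two-tailed paired t test.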

Cytochrome P450 1A2 = biological target: T1, Cytochrome P450 1A2 (Homo sapiens, UniProt P05177); assay: Inhibition of CYP1A2 in human liver microsomes at 1 uM; format: ADME
T1 sequence (P05177 whole entry): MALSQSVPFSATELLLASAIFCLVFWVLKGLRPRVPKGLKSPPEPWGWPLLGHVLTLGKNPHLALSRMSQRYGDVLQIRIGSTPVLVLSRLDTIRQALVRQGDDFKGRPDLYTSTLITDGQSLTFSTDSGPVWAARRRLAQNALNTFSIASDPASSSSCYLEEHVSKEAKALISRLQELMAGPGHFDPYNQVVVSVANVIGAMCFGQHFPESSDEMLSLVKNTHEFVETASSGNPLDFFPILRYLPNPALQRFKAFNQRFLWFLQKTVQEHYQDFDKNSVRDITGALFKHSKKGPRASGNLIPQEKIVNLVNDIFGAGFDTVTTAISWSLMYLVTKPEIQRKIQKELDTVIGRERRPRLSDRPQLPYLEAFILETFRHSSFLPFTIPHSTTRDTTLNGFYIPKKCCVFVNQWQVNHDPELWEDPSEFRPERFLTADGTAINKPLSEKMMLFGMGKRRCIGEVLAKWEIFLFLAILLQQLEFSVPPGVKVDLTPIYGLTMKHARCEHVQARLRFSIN

Heart [13] = assay: Drug uptake in mouse heart at 50 mg/kg, po in 20% Kolliphor measured at 8 hrs post dose; format: ADME, organism-based; design: dose 50 mg/kg, route oral; details: in vivo; procedure, shortened: as §1
[14] = Drug uptake in mouse skeletal muscle at 50 mg/kg, po in 20% Kolliphor measured at 8 hrs post dose; format: ADME, organism-based, Muscle tissue; design: dose 50 mg/kg, route oral; details: in vivo; procedure, shortened: as §1
Cytochrome P450 2C9 = Cytochrome P450 2C9 (Homo sapiens, UniProt P11712); assay: Inhibition of CYP2C9 in human liver microsomes at 1 uM; format: ADME
Sequence of Cytochrome P450 2C9 (P11712 whole entry): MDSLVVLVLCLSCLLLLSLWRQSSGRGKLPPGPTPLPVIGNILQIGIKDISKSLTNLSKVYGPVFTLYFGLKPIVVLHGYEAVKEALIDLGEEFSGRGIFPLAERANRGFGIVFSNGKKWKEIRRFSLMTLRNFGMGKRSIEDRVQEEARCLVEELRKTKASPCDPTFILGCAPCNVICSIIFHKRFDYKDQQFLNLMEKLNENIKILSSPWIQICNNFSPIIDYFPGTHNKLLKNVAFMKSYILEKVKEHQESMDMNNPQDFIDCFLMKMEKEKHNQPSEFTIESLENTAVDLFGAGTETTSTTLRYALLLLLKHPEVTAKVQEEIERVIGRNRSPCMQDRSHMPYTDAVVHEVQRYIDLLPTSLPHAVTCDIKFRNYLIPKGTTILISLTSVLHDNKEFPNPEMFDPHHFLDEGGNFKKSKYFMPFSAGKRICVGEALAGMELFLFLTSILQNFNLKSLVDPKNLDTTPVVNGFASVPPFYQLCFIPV

[15] = Clearance in mouse at 50 mg/kg, po in 20% HP-beta-CD; format: ADME, organism-based; design: dose 50 mg/kg, route oral; details: in vivo; procedure, shortened: as §2
Liver microsome [16] = assay: Half life in rat liver microsomes; format: ADME
[17] = Drug uptake in mouse fat at 50 mg/kg, po in 20% HP-beta-CD measured at 8 hrs post dose; format: ADME, organism-based, Adipose tissue; design: dose 50 mg/kg, route oral; details: in vivo; procedure, shortened: as §1
[18] = Clearance in mouse at 50 mg/kg, po in 20% Kolliphor; format: ADME, organism-based; design: dose 50 mg/kg, route oral; details: in vivo; procedure, shortened: as §2
Trypanosoma cruzi [19] = assay: Antitrypanosomal activity against Trypanosoma cruzi amastigotes infected in mouse C2C12 cells after 72 hrs by DAPI staining method; format: functional, organism-based; details: C2C12, 72 h
[20] = Cmax in mouse at 50 mg/kg, po in 20% Kolliphor; format: ADME, organism-based; design: dose 50 mg/kg, route oral; details: in vivo; procedure, shortened: as §2
[21] = Drug uptake in mouse fat at 50 mg/kg, po in 20% Kolliphor measured at 8 hrs post dose; format: ADME, organism-based, Adipose tissue; design: dose 50 mg/kg, route oral; details: in vivo; procedure, shortened: as §1
[22] = Tmax in mouse at 50 mg/kg, po in 20% HP-beta-CD; format: ADME, organism-based; design: dose 50 mg/kg, route oral; details: in vivo; procedure, shortened: as §2
Cytochrome P450 3A4 = Cytochrome P450 3A4 (Homo sapiens, UniProt P08684); assay: Inhibition of CYP3A4 in human liver microsomes at 1 uM; format: ADME
Sequence of Cytochrome P450 3A4 (P08684 whole entry): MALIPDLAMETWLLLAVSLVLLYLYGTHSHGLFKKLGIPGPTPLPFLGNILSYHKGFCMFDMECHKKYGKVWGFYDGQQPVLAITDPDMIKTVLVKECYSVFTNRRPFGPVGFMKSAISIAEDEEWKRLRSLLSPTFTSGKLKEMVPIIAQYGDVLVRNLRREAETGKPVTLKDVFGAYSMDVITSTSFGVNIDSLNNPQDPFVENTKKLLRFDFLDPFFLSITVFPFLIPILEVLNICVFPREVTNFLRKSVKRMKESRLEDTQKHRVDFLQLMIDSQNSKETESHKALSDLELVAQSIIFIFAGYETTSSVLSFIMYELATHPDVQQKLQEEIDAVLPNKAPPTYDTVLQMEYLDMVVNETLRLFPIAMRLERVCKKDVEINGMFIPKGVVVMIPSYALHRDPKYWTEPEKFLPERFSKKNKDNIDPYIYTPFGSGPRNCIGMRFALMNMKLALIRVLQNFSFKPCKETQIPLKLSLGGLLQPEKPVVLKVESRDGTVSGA

Trypanosoma cruzi [23] = assay: Antitrypanosomal activity against Trypanosoma cruzi Y luc infected in mouse assessed as inhibition of parasitemia at 25 mg/kg, po bid in 20% Kolliphor administered for 4 consecutive days starting on day 3 of infection measured on day 7 post infection relative to vehicle-treated control; format: functional; procedure, shortened: as §3
[24] = Half life in mouse at 50 mg/kg, po in 20% HP-beta-CD; format: ADME, organism-based; design: dose 50 mg/kg, route oral; details: in vivo; procedure, shortened: as §2
[25] = Tmax in mouse at 50 mg/kg, po in 20% Kolliphor; format: ADME, organism-based; design: dose 50 mg/kg, route oral; details: in vivo; procedure, shortened: as §2
[26] = Cmax in mouse at 50 mg/kg, po in 20% HP-beta-CD; format: ADME, organism-based; design: dose 50 mg/kg, route oral; details: in vivo; procedure, shortened: as §2
Intestine [27] = assay: Drug uptake in mouse intestine at 50 mg/kg, po in 20% HP-beta-CD measured at 8 hrs post dose; format: ADME, organism-based; design: dose 50 mg/kg, route oral; details: in vivo; procedure, shortened: as §1
C2C12 = assay: Cytotoxicity against mouse C2C12 cells up to 10 uM; format: cell-based
Procedure, shortened: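 Mouse C2C12 myoblasts infected with T. cruzi CA-I/72, then exposed at 24 h postinfection to compound at 10 μM down to 5 pM in 5-fold steps for 72 h at 37 °C. Cells fixed in paraformaldehyde, stained with DAPI and scored by automated imaging. Triplicate wells; uninfected and infected untreated wells as controls.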

Intestine [28] = assay: Drug uptake in mouse intestine at 50 mg/kg, po in 20% Kolliphor measured at 8 hrs post dose; format: ADME, organism-based; design: dose 50 mg/kg, route oral; details: in vivo; procedure, shortened: as §1
Lung [29] = assay: Drug uptake in mouse lung at 50 mg/kg, po in 20% HP-beta-CD measured at 8 hrs post dose; format: ADME, organism-based; design: dose 50 mg/kg, route oral; details: in vivo; procedure, shortened: as §1

SMILES | Drug uptake (Liver [1]) | Drug uptake (Liver [2]) | half-life [3] [min] | Kd [4] [nM] | Drug uptake (Heart [5]) | Drug uptake (Lung [6]) | t1/2 (Liver [7]) [min] | AUC(0-t) [8] [µM·h] | t1/2 (Liver microsome [9]) [min] | Drug uptake [10] | AUC(0-t) [11] [µM·h] | inhibition (INH) (Cytochrome P450 2D6) [%] | inhibition in vivo at 50 mg/kg (Trypanosoma cruzi [12]) [%] | inhibition (INH) (Cytochrome P450 1A2) [%] | Drug uptake (Heart [13]) | Drug uptake [14] | inhibition (INH) (Cytochrome P450 2C9) [%] | CL/F [15] [mL/min/kg] | t1/2 (Liver microsome [16]) [min] | Drug uptake [17] | also measured
O=C(N[C@H](Cc1c[nH]c2ccccc12)C(=O)Nc1ccncc1)c1ccc(-c2ccc(F)c(Cl)c2)cc1F | Active | Active | 1010 | 16 | Active | Active | 54 | 30.2 | 28 | Active | 153 | 29 | 85.2 | 2 | Active | Active | 93 | 44.4 | 25 | Active | CL/F [18]: 9.28 mL/min/kg; EC50 (Trypanosoma cruzi [19]): 78 nM; Cmax [20]: 17.8 µM; Drug uptake [21]: Active; Tmax [22]: 2.67 h; inhibition (INH) (Cytochrome P450 3A4): 29%; inhibition in vivo at 25 mg/kg (Trypanosoma cruzi [23]): 56.7%; half-life [24]: 310 min; Tmax [25]: 0.75 h; Cmax [26]: 5.88 µM; Drug uptake (Intestine [27]): Active; Activity (C2C12): Non-toxic; Drug uptake (Intestine [28]): Active; Drug uptake (Lung [29]): Active
O=C(N[C@H](Cc1c[nH]c2ccccc12)C(=O)Nc1ccncc1)c1ccc(-c2ccc(F)c(C(F)(F)F)c2)cc1F | Active | Active | 186 | ≤ 10 | Active | Active | 58 | 26.6 | 29 | Active | 84.5 | 36 | 97.4 | 2 | Active | Active | 96 | 52.5 | 27 | Active | CL/F [18]: 17.4 mL/min/kg; EC50 (Trypanosoma cruzi [19]): 170 nM; Cmax [20]: 7.35 µM; Drug uptake [21]: Active; Tmax [22]: 4.67 h; inhibition (INH) (Cytochrome P450 3A4): 9%; inhibition in vivo at 25 mg/kg (Trypanosoma cruzi [23]): 89.1%; half-life [24]: 150 min; Tmax [25]: 4.67 h; Cmax [26]: 5.1 µM; Drug uptake (Intestine [27]): Active; Activity (C2C12): Non-toxic; Drug uptake (Intestine [28]): Active; Drug uptake (Lung [29]): Active

Reference: ChEMBL document CHEMBL3352430, “4-Aminopyridyl-based CYP51 inhibitors as anti-Trypanosoma cruzi drug leads with improved pharmacokinetic profile and in vivo potency” (J Med Chem, 2014)
